A1 apoptosis 2: A1 inhibitors via caspase activation, primary screen, cell-based, luminescence, HTS, two replicates | MEF A1-2A-BIM cells, caspase-Glo luminescence, 3 h; percent of clofoctol response, DMSO zero | 24,000 tested, under 10 active | AID 2465, 2010 | caspase activation, % (test concentration not listed); in the data active = caspase activation above about 5.9%; inconclusive = no clear call, values can overlap the other calls; inactive = below about 2.2%
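Material: A1-2A-BIM-expressing MEF cells. Buffer or medium: RPMI-1640 plus 10% FBS. Incubation: cells settled overnight, compound exposure 3 h at 37 °C, 5% CO2. Signal: Caspase-Glo 3/7 luminescence, 1 h at room temperature.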
INS-1E rescue: protection of INS-1E cells from cytokine death, primary screen, ATP luminescence, single point | INS-1E cytokine-induced death, 48 h; normalised: neutral wells 0, positive control 100 | protection from cytokine-induced ATP loss, % at 10 µM | 0.1% of 20,000 active;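 active = mean replicate protection from cytokine-induced ATP loss at least 50% and at least 75% of replicates each reaching 50%; inconclusive = meets only one of the two criteria, mean or replicate share; inactive = fails both the mean and replicate share criteria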
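assay system = INS-1E rat insulinoma cells | amount = 8000 cells per well | medium = phenol-red-free RPMI with 5% fetal bovine serum | doses = one compound concentration, pin transfer | timing = 48 h cytokine plus compound treatment, 10 min reagent incubation | also added = IL-1β, TNF-α and IFN-γ cytokine mix | signal = CellTiter-Glo luminescence measuring cellular ATP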
T cruzi HTS: inhibitors of intracellular Trypanosoma cruzi, primary screen, cell-based, plate reader, single point, set 2; 4.9% of 22,000 active; intracellular Trypanosoma cruzi in host cells; AID 651903, 2012; activity score (inhibition), % at 5.01 µM; in the data active = activity score above about 55%; inconclusive = no clear call, values can overlap the other calls;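 also: parasites and compound incubated about four days before reading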
Of the large screens only hits and unclear results are named; the others gave an inactive call. Shown is part of a subset that was picked to be rich in hits.

C[C@H](CO)N1C[C@H](C)[C@H](CN(C)Cc2ccc(C(=O)O)cc2)Oc2ccc(NS(=O)(=O)c3cccs3)cc2CC1=O	none (no result: A1 apoptosis 2)
COc1ccc(S(=O)(=O)Nc2cccc3c2O[C@@H](CN(C)S(C)(=O)=O)[C@@H](C)CN([C@H](C)CO)C3=O)cc1	none
Cc1noc(C)c1NC(=O)N(C)C[C@@H]1OCCCC[C@@H](C)Oc2ccc(NC(=O)NC3CCCCC3)cc2C(=O)N([C@H](C)CO)C[C@H]1C	none (no result: INS-1E rescue, T cruzi HTS)
C[C@@H]1CN([C@H](C)CO)C(=O)Cc2cc(NC(=O)Nc3ccc(C(F)(F)F)cc3)ccc2O[C@@H]1CN(C)Cc1ccc(C(=O)Nc2ccccc2N)cc1	T cruzi HTS 83
C[C@H]1CCCCO[C@H](CN(C)Cc2ccc(Cl)c(Cl)c2)[C@@H](C)CN([C@@H](C)CO)C(=O)c2cc(NS(=O)(=O)c3ccc(F)cc3)ccc2O1	none (no result: INS-1E rescue, T cruzi HTS)
C[C@@H]1CN([C@H](C)CO)C(=O)c2cccc(NC(=O)Nc3ccc(F)cc3)c2O[C@H]1CN(C)Cc1ccc(C(=O)Nc2ccccc2N)cc1	T cruzi HTS 78
C[C@H](CO)N1C[C@H](C)[C@H](CN(C)Cc2ccc3c(c2)OCO3)Oc2ncc(-c3ccc(F)cc3)cc2C1=O	none (no result: INS-1E rescue)
C[C@@H]1CN([C@H](C)CO)C(=O)c2cccc(NS(C)(=O)=O)c2O[C@H]1CN(C)Cc1ccc2c(c1)OCO2	none
C[C@@H]1CN([C@@H](C)CO)C(=O)c2cc(NS(=O)(=O)c3ccc(Cl)cc3)ccc2O[C@@H]1CN(C)Cc1ccc(Cl)c(Cl)c1	T cruzi HTS 58
C[C@@H]1CN([C@H](C)CO)C(=O)c2cc(NS(=O)(=O)c3ccc(F)cc3)ccc2O[C@@H]1CN(C)Cc1ccc(C(=O)Nc2ccccc2N)cc1	none (no result: A1 apoptosis 2)
Cc1noc(C)c1S(=O)(=O)N(C)C[C@H]1OCCCC[C@H](C)Oc2ccc(NS(C)(=O)=O)cc2C(=O)N([C@@H](C)CO)C[C@@H]1C	none (no result: INS-1E rescue, T cruzi HTS)
C[C@@H]1CCCCO[C@@H](CN(C)S(=O)(=O)c2ccc(F)cc2)[C@H](C)CN([C@H](C)CO)C(=O)c2cc(NS(C)(=O)=O)ccc2O1	none (no result: INS-1E rescue, T cruzi HTS)
C[C@H](CO)N1C[C@H](C)[C@H](CN(C)C(=O)Nc2ccccc2)Oc2c(NC(=O)Nc3cccc4ccccc34)cccc2C1=O	T cruzi HTS 63
C[C@@H]1CN([C@@H](C)CO)C(=O)Cc2cc(NS(=O)(=O)c3ccc(F)cc3)ccc2O[C@@H]1CN(C)S(=O)(=O)c1ccc(Cl)cc1	T cruzi HTS 65 (no result: A1 apoptosis 2)
C[C@@H]1CN([C@H](C)CO)C(=O)c2cccc(NC(=O)Nc3ccccc3)c2O[C@H]1CN(C)Cc1ccc(C(=O)O)cc1	none
C[C@H](CO)N1C[C@H](C)[C@@H](CN(C)Cc2ccc(Oc3ccccc3)cc2)Oc2ccc(NC(=O)Cc3cn(C)c4ccccc34)cc2CC1=O	none (no result: INS-1E rescue, T cruzi HTS)
C[C@@H]1CN([C@@H](C)CO)C(=O)Cc2cc(NC(=O)Nc3ccc(C(F)(F)F)cc3)ccc2O[C@H]1CN(C)Cc1ccc(C(F)(F)F)cc1	none (no result: INS-1E rescue, T cruzi HTS)
C[C@@H]1CCCCO[C@H](CN(C)Cc2ccc(C(=O)Nc3ccccc3N)cc2)[C@@H](C)CN([C@H](C)CO)C(=O)c2cc(NS(=O)(=O)c3ccc(Cl)cc3)ccc2O1	T cruzi HTS 78 (no result: A1 apoptosis 2)
C[C@@H]1CCCCO[C@H](CN(C)Cc2ccc(Cl)c(Cl)c2)[C@@H](C)CN([C@H](C)CO)C(=O)c2cc(NS(=O)(=O)c3cccs3)ccc2O1	none (no result: A1 apoptosis 2)
C[C@H](CO)N1C[C@H](C)[C@H](CN(C)Cc2ccc(Cl)c(Cl)c2)Oc2ccc(NC(=O)Nc3ccc4c(c3)OCO4)cc2CC1=O	T cruzi HTS 80
Cc1ccc(S(=O)(=O)Nc2ccc3c(c2)CC(=O)N([C@H](C)CO)C[C@@H](C)[C@H](CN(C)Cc2ccc(C(=O)Nc4ccccc4N)cc2)O3)cc1	none (no result: A1 apoptosis 2)
C[C@@H]1CCCCO[C@H](CN(C)C(=O)NC2CCCCC2)[C@@H](C)CN([C@@H](C)CO)C(=O)c2cc(NS(=O)(=O)c3cccs3)ccc2O1	none (no result: INS-1E rescue, T cruzi HTS)
Cc1ccc(S(=O)(=O)N(C)C[C@@H]2Oc3ccc(NC(=O)Nc4ccccc4)cc3C(=O)N([C@H](C)CO)C[C@@H]2C)cc1	none
C[C@@H]1CN([C@@H](C)CO)C(=O)c2cccc(NC(=O)c3cnccn3)c2O[C@@H]1CN(C)Cc1ccc(Oc2ccccc2)cc1	none
C[C@@H]1CN([C@@H](C)CO)C(=O)c2cc(N(C)C)ccc2O[C@@H]1CN(C)C	none
C[C@@H]1CN([C@H](C)CO)C(=O)Cc2cc(NC(=O)Cc3cn(C)c4ccccc34)ccc2O[C@@H]1CN(C)Cc1ccc(Cl)c(Cl)c1	T cruzi HTS 69
COc1ccc(S(=O)(=O)N(C)C[C@H]2Oc3ccc(NC(=O)Nc4ccc(C(F)(F)F)cc4)cc3CC(=O)N([C@H](C)CO)C[C@@H]2C)cc1	none (no result: INS-1E rescue, T cruzi HTS)
C[C@@H]1CCCCO[C@@H](CN(C)Cc2ccc(Cl)c(Cl)c2)[C@@H](C)CN([C@H](C)CO)C(=O)c2cc(NS(=O)(=O)c3ccc(F)cc3)ccc2O1	T cruzi HTS 56
Cc1ccc(S(=O)(=O)Nc2ccc3c(c2)C(=O)N([C@@H](C)CO)C[C@@H](C)[C@H](CN(C)Cc2ccc(-c4ccccc4)cc2)O3)cc1	T cruzi HTS inconclusive (no result: A1 apoptosis 2)
Cc1ccc(S(=O)(=O)N(C)C[C@H]2Oc3ccc(NS(=O)(=O)c4ccc(F)cc4)cc3C(=O)N([C@@H](C)CO)C[C@H]2C)cc1	none
Cc1ccc(S(=O)(=O)Nc2cccc3c2O[C@@H](CN(C)Cc2ccc(C(=O)Nc4ccccc4N)cc2)[C@@H](C)CN([C@H](C)CO)C3=O)cc1	T cruzi HTS 57
C[C@H](CO)N1C[C@H](C)[C@H](CN(C)Cc2ccc(Cl)c(Cl)c2)Oc2ccc(NC(=O)Cc3cn(C)c4ccccc34)cc2C1=O	T cruzi HTS 56
C[C@@H]1CN([C@H](C)CO)C(=O)c2cc(NS(=O)(=O)c3ccccc3)ccc2O[C@@H]1CN(C)C(=O)Nc1ccc(F)cc1	none
C[C@H](CO)N1C[C@H](C)[C@H](CN(C)S(C)(=O)=O)Oc2ncc(-c3cc4ccccc4o3)cc2C1=O	none (no result: A1 apoptosis 2, INS-1E rescue)
CNC[C@H]1OCCCC[C@@H](C)Oc2ccc(NS(=O)(=O)c3cn(C)cn3)cc2C(=O)N([C@@H](C)CO)C[C@@H]1C	none (no result: INS-1E rescue, T cruzi HTS)
C[C@H]1CN([C@@H](C)CO)C(=O)Cc2cc(NC(=O)Nc3ccc(C(F)(F)F)cc3)ccc2O[C@H]1CN(C)CC1CCCCC1	T cruzi HTS 72 (no result: A1 apoptosis 2)
C[C@H](CO)N1C[C@H](C)[C@H](CN(C)Cc2ccc(Cl)c(Cl)c2)Oc2ccc(NC(=O)Nc3ccccc3)cc2CC1=O	T cruzi HTS 75
C[C@H](CO)N1C[C@H](C)[C@@H](CN(C)Cc2ccc(C(=O)O)cc2)Oc2c(NS(C)(=O)=O)cccc2C1=O	none (no result: A1 apoptosis 2)
C[C@H](CO)N1C[C@H](C)[C@@H](CN(C)Cc2ccncc2)Oc2ccc(NC(=O)c3ccncc3)cc2C1=O	none (no result: INS-1E rescue, T cruzi HTS)
C[C@@H]1CN([C@H](C)CO)C(=O)Cc2cc(NC(=O)CCCCCC(=O)Nc3ccccc3N)ccc2O[C@@H]1CN(C)Cc1ccc(Cl)c(Cl)c1	T cruzi HTS 66 (no result: A1 apoptosis 2)
C[C@H](CO)N1C[C@H](C)[C@@H](CN(C)C)Oc2ccc(NS(=O)(=O)c3ccccc3)cc2C1=O	none
C[C@H](CO)N1C[C@H](C)[C@@H](CN(C)CC2CC2)OCCCC[C@H](C)Oc2ccc(NC(=O)Nc3cccc4ccccc34)cc2C1=O	none (no result: INS-1E rescue, T cruzi HTS)

Source: PubChem
